# Experimental data as given in ChEMBL document CHEMBL1133100, “Design and synthesis of Cyclopenta[g]quinazoline-based antifolates as inhibitors of thymidylate synthase and potential antitumor agents(,)” (J Med Chem, 2000).
# Experiments:
# [1] = biological target: T1, Thymidylate synthase (Mus musculus, UniProt P07607); test: Compound was tested for the binding affinity against thymidylate synthase from L1210 mouse leukemia cells; value given as 2.4,1.8; assay type: cell-based; details: read-out: Ki app
# T1 sequence (P07607 whole entry): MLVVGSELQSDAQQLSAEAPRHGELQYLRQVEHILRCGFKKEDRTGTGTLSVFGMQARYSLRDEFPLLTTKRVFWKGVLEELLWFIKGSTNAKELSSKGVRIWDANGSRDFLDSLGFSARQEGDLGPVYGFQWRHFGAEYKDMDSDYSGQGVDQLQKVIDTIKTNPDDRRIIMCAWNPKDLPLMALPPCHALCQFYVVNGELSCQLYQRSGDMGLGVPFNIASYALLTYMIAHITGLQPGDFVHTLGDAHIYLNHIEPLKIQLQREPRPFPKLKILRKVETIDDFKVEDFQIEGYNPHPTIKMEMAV
# Method in brief: (§1)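 Enzyme source was partially purified thymidylate synthase from L1210 mouse leukemia cells that overproduce TS through TS gene amplification. Apparent Ki was determined alongside the control CB3717 in each experiment. The test Kiapp/CB3717 Kiapp ratio was multiplied by the mean CB3717 Kiapp across experiments to allow comparison between experiments.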
# [2] = test system: L1210; test: Compound was tested for the inhibition of L1210:1565 cell growth in mouse; value given as 3.5,4.1; assay type: functional, cell-based
# [3] = test system: L1210; test: Compound was tested for the inhibition of L1210 cell growth in mouse; value given as 1.7,2.0; assay type: functional, cell-based
# [4] = biological target: T1, Thymidylate synthase; test: Binding affinity against thymidylate synthase from L1210 mouse leukemia cells; assay type: cell-based; details: read-out: Ki app; method in brief: as §1
# [5] = test system: L1210; test: Compound was tested for the inhibition of L1210 cell growth in mouse.; assay type: functional, cell-based
# [6] = test system: L1210; test: Compound was tested for the inhibition of L1210: 1565 cell growth in mouse.; assay type: functional, cell-based
# [7] = test system: L1210; test: Compound was tested for the inhibition of L1210 cell growth in mouse; value given as 7.2, 7.2; assay type: functional, cell-based
# [8] = test system: L1210; test: Compound was tested for the inhibition of L1210: 1565 cell growth in mouse; value given as 3.9, 3.0; assay type: functional, cell-based
# [9] = biological target: T1, Thymidylate synthase; test: Compound was tested for the binding affinity against thymidylate synthase from L1210 mouse leukemia cells; value given as 0.9, 2.0; assay type: cell-based; details: read-out: Ki app; method in brief: as §1
# [10] = test system: L1210; test: Compound was tested for the inhibition of L1210 cell growth in mouse; Value was given as 2.3,1.8.; assay type: functional, cell-based
# [11] = test system: L1210; test: Compound was tested for the inhibition of L1210: 1565 cell growth in mouse; value given as 8.2, 7.8; assay type: functional, cell-based
# [12] = test system: L1210; test: Compound was tested for the inhibition of L1210: 1565 cell growth in mouse; value given as 3.6, 2.7; assay type: functional, cell-based
# [13] = test system: L1210; test: Compound was tested for the inhibition of L1210: 1565 cell growth in mouse; value given as 1.2, 1.6; assay type: functional, cell-based
# [14] = test system: L1210; test: Compound was tested for the inhibition of L1210: 1565 cell growth in mouse; Value given as 1.3,0.84; assay type: functional, cell-based
Structure (SMILES),Ki [4] [nM],IC50 [5] [nM],IC50 [6] [nM],further results
C#CCN(c1ccc(C(=O)N[C@@H](CCc2nnnn2CC(=O)O)C(=O)O)cc1)C1CCc2cc3nc(C)nc(O)c3cc21 (some centres not stated),–,–,–,Ki [1]: 2.4 nM; IC50 [2]: 4100 nM; IC50 [3]: 2000 nM
C#CCN(c1ccc(C(=O)N[C@@H](CCC(=O)N[C@H](CCC(=O)O)C(=O)O)C(=O)O)cc1)C1CCc2cc3nc(C)nc(O)c3cc21 (some centres not stated),0.42,300,2200,–
C#CCN(c1ccc(C(=O)N[C@@H](CCc2nnnn2CC(=O)N[C@H](C)C(=O)O)C(=O)O)cc1)C1CCc2cc3nc(C)nc(O)c3cc21 (some centres not stated),2.2,19000,13000,–
C#CCN(c1ccc(C(=O)N[C@@H](CCC(=O)N[C@@H](CCc2nnnn2CC(=O)O)C(=O)O)C(=O)O)cc1)C1CCc2cc3nc(C)nc(O)c3cc21 (some centres not stated),0.26,–,–,IC50 [7]: 7200 nM; IC50 [8]: 3900 nM
C#CCN(c1ccc(C(=O)N[C@@H](CCC(=O)N(C)[C@H](CCC(=O)O)C(=O)O)C(=O)O)cc1)C1CCc2cc3nc(C)nc(O)c3cc21 (some centres not stated),0.78,–,4400,IC50 [10]: 2300 nM
C#CCN(c1ccc(C(=O)N[C@@H](CCCS(=O)(=O)c2nnc[nH]2)C(=O)O)cc1)C1CCc2cc3nc(C)[nH]c(=O)c3cc21 (some centres not stated),0.78,490,680,–
C#CCN(c1ccc(C(=O)N[C@@H](CCC(=O)N[C@H](C)C(=O)NS(=O)(=O)c2ccccc2)C(=O)O)cc1)C1CCc2cc3nc(C)nc(O)c3cc21 (some centres not stated),2.4,1900,–,IC50 [11]: 8200 nM
C#CCN(c1ccc(C(=O)N[C@@H](CCC(=O)N[C@H](C)c2nnn[nH]2)C(=O)O)cc1)C1CCc2cc3nc(C)[nH]c(=O)c3cc21 (some centres not stated),2.2,640,–,IC50 [13]: 1600 nM
C#CCN(c1ccc(C(=O)N[C@@H](CCc2nnn(CC(=O)O)n2)C(=O)O)cc1)C1CCc2cc3nc(C)nc(O)c3cc21 (some centres not stated),1.7,180,–,IC50 [14]: 1300 nM
C#CCN(c1ccc(C(=O)N[C@@H](CCC(=O)N[C@H](CCC(=O)O)c2nnn[nH]2)C(=O)O)cc1)C1CCc2cc3nc(C)[nH]c(=O)c3cc21 (some centres not stated),0.2,1500,1300,–

# Further lines, with some results ahead:
Ki [4] [nM],IC50 [5] [nM],IC50 [6] [nM],Structure (SMILES),further results
2,220,14000,C#CCN(Cc1cc2c(O)nc(C)nc2cc1C)c1ccc(C(=O)N[C@@H](CCC(=O)N[C@H](CCC(=O)O)C(=O)O)C(=O)O)cc1,–
–,2700,2300,C#CCN(c1ccc(C(=O)N[C@@H](CCc2nnnn2CCCC(=O)O)C(=O)O)cc1)C1CCc2cc3nc(C)nc(O)c3cc21 (some centres not stated),Ki [9]: 2 nM
2.6,440,–,C#CCN(c1ccc(C(=O)N[C@@H](CCC(=O)N[C@H](CCC)c2nnn[nH]2)C(=O)O)cc1)C1CCc2cc3nc(C)[nH]c(=O)c3cc21 (some centres not stated),IC50 [12]: 3600 nM
1.1,420,1400,C#CCN(c1ccc(C(=O)N[C@@H](CCC(=O)N[C@H](C)C(=O)O)C(=O)O)cc1)C1CCc2cc3nc(C)nc(O)c3cc21 (some centres not stated),–
